# In ChEMBL document CHEMBL4680156, “Discovery of novel pyrido-pyrrolidine hybrid compounds as alpha-glucosidase inhibitors and alternative agent for control of type 1 diabetes” (Eur J Med Chem, 2020):
# Active and inactive are the calls of the source. The calls are words filed in the database; no cut-off is given here.
# Columns and labels:
# [1] = target: T1, Tissue alpha-L-fucosidase (Bos taurus) (UniProt Q2KIM0); assay: Inhibition of bovine kidney alpha-fucosidase at 1 mM using […] as substrate incubated for 10 mins by spectrophotometric method
# T1 sequence (whole entry): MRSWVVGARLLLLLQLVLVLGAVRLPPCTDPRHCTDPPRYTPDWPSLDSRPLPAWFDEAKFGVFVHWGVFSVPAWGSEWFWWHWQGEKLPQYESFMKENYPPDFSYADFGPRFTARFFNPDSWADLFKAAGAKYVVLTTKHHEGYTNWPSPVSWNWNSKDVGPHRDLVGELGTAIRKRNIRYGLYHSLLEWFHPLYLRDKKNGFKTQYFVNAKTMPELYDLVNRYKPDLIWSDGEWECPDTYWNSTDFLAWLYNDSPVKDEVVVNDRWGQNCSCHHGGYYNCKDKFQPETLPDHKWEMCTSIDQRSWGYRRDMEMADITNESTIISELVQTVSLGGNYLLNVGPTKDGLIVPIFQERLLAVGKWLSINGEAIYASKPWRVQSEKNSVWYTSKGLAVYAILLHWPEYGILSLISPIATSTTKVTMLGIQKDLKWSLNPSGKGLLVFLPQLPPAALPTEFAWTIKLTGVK
# [2] = target: T2, Alpha-mannosidase (Canavalia ensiformis) (UniProt C0HJB3); assay: Inhibition of jack bean alpha-mannosidase at 1 mM using […] as substrate incubated for 10 mins by spectrophotometric method
# T2 sequence (whole entry): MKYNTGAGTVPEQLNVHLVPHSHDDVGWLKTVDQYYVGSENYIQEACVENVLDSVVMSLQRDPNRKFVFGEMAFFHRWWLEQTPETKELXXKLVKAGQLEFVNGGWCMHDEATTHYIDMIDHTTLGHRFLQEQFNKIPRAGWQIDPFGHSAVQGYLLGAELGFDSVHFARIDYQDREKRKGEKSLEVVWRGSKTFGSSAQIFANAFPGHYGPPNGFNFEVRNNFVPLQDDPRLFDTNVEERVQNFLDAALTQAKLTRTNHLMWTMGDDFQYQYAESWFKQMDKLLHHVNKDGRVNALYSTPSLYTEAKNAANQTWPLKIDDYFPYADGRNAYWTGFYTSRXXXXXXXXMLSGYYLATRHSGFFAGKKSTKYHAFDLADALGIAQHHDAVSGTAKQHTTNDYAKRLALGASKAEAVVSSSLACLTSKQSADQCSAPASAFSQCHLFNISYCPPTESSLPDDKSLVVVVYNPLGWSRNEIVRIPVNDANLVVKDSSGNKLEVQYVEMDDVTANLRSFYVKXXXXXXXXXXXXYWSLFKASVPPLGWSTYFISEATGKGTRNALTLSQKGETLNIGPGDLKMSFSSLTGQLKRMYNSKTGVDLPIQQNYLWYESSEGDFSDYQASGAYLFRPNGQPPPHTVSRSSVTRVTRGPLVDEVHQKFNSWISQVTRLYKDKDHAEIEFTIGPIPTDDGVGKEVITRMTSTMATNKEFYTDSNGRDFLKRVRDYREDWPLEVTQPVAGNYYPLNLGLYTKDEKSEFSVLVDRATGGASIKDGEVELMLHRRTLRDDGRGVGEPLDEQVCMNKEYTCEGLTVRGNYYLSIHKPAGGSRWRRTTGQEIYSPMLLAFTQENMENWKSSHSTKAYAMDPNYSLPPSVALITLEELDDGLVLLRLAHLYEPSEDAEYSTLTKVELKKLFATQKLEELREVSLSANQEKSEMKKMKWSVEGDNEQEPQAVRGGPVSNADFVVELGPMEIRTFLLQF
# Saccharomyces cerevisiae = assay: Inhibition of Saccharomyces cerevisiae alpha-glucosidase at 1 mM using PNPG as substrate incubated for 10 mins by spectrophotometric method
# [3] = Inhibition of Saccharomyces cerevisiae alpha-glucosidase using PNPG as substrate incubated for 10 mins by spectrophotometric method
# [4] = Inhibition of Saccharomyces cerevisiae alpha-glucosidase using maltose as substrate preincubated for 5 mins followed by substrate addition and measured after 15 mins by LC-TQ-MS/MS analysis
# [5] = target: T3, Tissue alpha-L-fucosidase (Bos taurus, UniProt Q2KIM0); assay: Inhibition of bovine kidney alpha-fucosidase using […] as substrate incubated for 10 mins by spectrophotometric method
# T3 sequence (Q2KIM0 whole entry): T1 sequence (whole entry)
# Alpha-mannosidase = target: T4, Alpha-mannosidase (Canavalia ensiformis, UniProt C0HJB3); assay: Inhibition of jack bean alpha-mannosidase using […] as substrate incubated for 10 mins by spectrophotometric method
# T4 sequence (C0HJB3 whole entry): T2 sequence (whole entry)
# [6] = Inhibition of fungi maltase
# Summary of the method: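 Yeast α-glucosidase, 0.1 IU per well, was added to 2 mM 4-nitrophenyl α-D-glucopyranoside in 10 mM potassium phosphate pH 7.2, with compound from DMSO at 2–10 μM. Plates ran 10 min at 37 °C and were read at 430 nm. Inhibition was calculated against a buffer control, and IC50 came from three independent assays run in triplicate.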
# [7] = Inhibition of rice alpha-glucosidase; parameters: species or system Oryza sativa
# [8] = Inhibition of Saccharomyces cerevisiae alpha-glucosidase assessed as reduction in p-nitrophenol liberation using PNPG as substrate preincubated with substrate for 5 mins followed by incubation with enzyme for 5 mins
# Maltase-glucoamylase = Maltase-glucoamylase (Homo sapiens, UniProt O43451); assay: Inhibition of alpha-glucosidase (unknown origin) using sucrose as substrate incubated for 30 mins
# [9] = Inhibition of Wistar rat intestinal maltase assessed as reduction in released D-glucose level using maltose as substrate by colorimetric assay; format: tissue-based, Intestine
# [10] = Inhibition of Saccharomyces cerevisiae alpha-glucosidase assessed as reduction in p-nitrophenol release using p-nitrophenyl glycoside as substrate by spectrophotometric analysis
# Rattus norvegicus [11] = assay: Antidiabetic activity against STZ-induced type 1 diabetic Sprague-Dawley rat model assessed as decrease in fasting blood glucose level at 60 mg/kg, po administered once daily for 28 days; format: functional, organism-based; conditions: time 28.0 day
# Summary of the method: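 Male Sprague-Dawley rats (250–320 g, 8–10 weeks) were given STZ 70 mg/kg ip once in 0.1 mmol/L citrate buffer, pH 4.5. Rats with random glucose >125 mg/dl at 4 days were counted diabetic. Dosing was 60 mg/kg in 0.5% saline by gavage once daily for 4 weeks, n=6 per group. After a 6 h fast, tail blood glucose was read by glucometer. Data are mean ± SD; 2-way ANOVA.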
# [12] = Toxicity in STZ-treated diabetic Sprague-Dawley rat model assessed as decrease in body weight at 60 mg/kg, po administered once daily for 28 days; format: organism-based; conditions: in vivo, 672 h, time 28 day
# Summary of the method: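 Male Sprague-Dawley rats (250–320 g, 8–10 weeks) were made diabetic with a single STZ dose (70 mg/kg ip in 0.1 mmol/L citrate buffer, pH 4.5). Random glucose above 125 mg/dl defined diabetes. Dosing was 60 mg/kg in 0.5% saline by gastric gavage once daily for 4 weeks, n=6 per group, with vehicle controls. Body weight was recorded before and after treatment; mean ± SD, 2-way ANOVA.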
# Rattus norvegicus [13] = assay: Decrease in post prandial glucose level in type 1 diabetic Sprague-Dawley rat model at 60 mg/kg, po administered once daily for 28 days; conditions: time 28.0 day
# Chain of Maltase-glucoamylase (O43451 whole entry): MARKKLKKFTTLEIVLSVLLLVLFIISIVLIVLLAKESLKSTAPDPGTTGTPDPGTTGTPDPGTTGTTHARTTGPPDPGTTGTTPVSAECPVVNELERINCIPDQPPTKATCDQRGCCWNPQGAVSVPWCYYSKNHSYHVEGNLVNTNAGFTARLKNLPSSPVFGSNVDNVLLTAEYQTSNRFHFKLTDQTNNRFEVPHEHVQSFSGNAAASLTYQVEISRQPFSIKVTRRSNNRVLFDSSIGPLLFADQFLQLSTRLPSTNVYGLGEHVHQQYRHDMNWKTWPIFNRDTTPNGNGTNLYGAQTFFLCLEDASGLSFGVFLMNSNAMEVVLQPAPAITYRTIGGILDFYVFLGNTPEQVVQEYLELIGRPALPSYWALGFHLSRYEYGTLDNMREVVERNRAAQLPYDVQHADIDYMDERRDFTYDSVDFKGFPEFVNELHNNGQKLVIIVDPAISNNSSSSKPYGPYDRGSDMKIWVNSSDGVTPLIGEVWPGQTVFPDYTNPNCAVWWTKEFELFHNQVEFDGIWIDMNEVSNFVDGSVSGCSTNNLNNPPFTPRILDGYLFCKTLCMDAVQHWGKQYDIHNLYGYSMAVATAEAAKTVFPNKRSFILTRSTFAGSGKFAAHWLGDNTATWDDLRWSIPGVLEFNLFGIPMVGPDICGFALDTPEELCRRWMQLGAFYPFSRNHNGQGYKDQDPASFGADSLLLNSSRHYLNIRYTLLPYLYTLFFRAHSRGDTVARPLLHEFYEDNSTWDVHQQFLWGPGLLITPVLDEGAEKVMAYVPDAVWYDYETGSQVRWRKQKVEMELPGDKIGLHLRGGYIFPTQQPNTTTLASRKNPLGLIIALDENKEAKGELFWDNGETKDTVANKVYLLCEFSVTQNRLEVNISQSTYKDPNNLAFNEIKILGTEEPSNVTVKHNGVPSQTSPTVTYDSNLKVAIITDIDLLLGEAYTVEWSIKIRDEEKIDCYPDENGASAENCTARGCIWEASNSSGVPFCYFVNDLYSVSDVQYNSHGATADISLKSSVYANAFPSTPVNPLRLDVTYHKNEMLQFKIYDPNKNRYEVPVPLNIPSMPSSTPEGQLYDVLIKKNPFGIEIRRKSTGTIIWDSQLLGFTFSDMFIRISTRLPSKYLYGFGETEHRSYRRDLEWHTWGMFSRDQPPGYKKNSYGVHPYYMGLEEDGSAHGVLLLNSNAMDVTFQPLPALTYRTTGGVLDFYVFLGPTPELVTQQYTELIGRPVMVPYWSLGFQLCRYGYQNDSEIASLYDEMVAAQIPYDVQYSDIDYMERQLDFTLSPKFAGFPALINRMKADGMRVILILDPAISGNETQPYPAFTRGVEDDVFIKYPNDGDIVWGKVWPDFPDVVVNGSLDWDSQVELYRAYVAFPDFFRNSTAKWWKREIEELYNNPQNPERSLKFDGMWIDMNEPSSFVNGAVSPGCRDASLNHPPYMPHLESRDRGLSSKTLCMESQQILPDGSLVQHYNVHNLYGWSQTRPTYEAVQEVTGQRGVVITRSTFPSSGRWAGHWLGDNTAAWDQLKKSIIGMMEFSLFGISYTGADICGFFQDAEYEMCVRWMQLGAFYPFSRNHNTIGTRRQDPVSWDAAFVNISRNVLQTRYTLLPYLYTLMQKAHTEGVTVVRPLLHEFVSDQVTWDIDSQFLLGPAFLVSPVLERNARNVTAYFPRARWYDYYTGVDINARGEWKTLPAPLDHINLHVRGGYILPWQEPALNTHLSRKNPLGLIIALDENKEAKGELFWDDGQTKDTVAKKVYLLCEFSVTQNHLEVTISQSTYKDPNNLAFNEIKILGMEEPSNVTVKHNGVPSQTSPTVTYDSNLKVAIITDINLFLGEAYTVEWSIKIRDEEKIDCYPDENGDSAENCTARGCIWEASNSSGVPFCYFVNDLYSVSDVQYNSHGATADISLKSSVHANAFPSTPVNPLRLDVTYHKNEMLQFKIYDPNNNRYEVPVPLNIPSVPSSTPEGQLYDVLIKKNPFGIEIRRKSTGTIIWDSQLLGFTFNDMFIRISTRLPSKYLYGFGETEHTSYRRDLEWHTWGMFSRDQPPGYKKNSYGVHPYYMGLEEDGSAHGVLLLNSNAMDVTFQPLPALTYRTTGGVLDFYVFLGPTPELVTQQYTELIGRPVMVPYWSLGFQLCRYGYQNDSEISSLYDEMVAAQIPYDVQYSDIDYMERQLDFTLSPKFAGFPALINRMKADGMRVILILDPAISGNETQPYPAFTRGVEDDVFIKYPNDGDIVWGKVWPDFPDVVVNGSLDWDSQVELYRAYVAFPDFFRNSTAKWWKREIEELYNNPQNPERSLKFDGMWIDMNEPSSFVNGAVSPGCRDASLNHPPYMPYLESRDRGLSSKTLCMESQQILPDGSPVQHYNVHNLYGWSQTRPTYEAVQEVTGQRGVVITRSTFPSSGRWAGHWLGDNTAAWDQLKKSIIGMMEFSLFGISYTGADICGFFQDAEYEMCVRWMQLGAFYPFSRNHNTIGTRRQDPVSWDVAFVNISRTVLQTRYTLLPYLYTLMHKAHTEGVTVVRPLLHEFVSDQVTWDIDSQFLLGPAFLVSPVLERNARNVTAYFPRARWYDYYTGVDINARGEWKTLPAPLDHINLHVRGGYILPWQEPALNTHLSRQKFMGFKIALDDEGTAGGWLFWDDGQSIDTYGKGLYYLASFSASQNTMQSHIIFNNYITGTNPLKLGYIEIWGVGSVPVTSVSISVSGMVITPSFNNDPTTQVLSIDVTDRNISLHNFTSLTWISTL
SMILES,inhibition [1],inhibition [2],IC50 [3],IC50 [5],IC50 (Alpha-mannosidase),also measured
Cc1cc2c(c(=O)[nH]1)C(=O)O/C2=C\c1ccc(CO)n1CCc1ccccc1,< 50%,< 50%,–,–,–,inhibition (Saccharomyces cerevisiae): < 50%
Oc1cc(O)cc(/C=C/c2cc(O)c(O)c(O)c2)c1,< 50%,< 50%,31.1 µM,–,–,–
Cc1cc2c(c(=O)[nH]1)C(=O)O/C2=C\c1ccc(CO)n1-c1ccccc1C,< 50%,< 50%,–,–,–,inhibition (Saccharomyces cerevisiae): < 50%
O=c1c2cc(O)c(O)cc2oc2cc(O)cc(O)c12,< 50%,< 50%,62.3 µM,–,–,–
O=C(O)c1cc(O)c2c(c1)C(=O)c1cccc(O)c1C2=O [RHEIN],–,< 50%,26.4 µM,32 µM,–,IC50 [4]: 5.68 µM
Cc1ccc(S(=O)(=O)Nc2ccc(C(=O)/C=C/c3ccc(O)cc3)cc2)cc1,–,–,82.7 µM,91 µM,105 µM,–
Cc1ccc(S(=O)(=O)Nc2ccc(C(=O)/C=C/c3ccc(O)c(O)c3)cc2)cc1,–,–,82.7 µM,91 µM,105 µM,–
OC[C@@H]1[C@@H](O)[C@H](O)[C@H]2[C@H](O)[C@@H](O)CN21 [CASUARINE],–,–,41.1 µM,82 µM,51 µM,IC50 [6]: 0.7 µM; IC50 [7]: 1.2 µM
O=c1c(-c2ccc(O)cc2)coc2cc(O)cc(O)c12 [GENISTEIN],–,–,81 µM,54 µM,49 µM,IC50 [8]: 7 µM
C=CC(C)(C)c1c(O)cc2oc3c(CC=C(C)C)c(O)c(O)cc3c(=O)c2c1O [CUDRAXANTHONE L],< 50%,< 50%,62.3 µM,–,–,–
O=C1c2cccc(O)c2C(=O)c2c(O)cc(CO)cc21 [ALOE-EMODIN],–,< 50%,26.4 µM,32 µM,–,IC50 [4]: 4.56 µM
C=CCn1c(/C=C2\OC(=O)c3c2cc(C)[nH]c3=O)ccc1CO,< 50%,< 50%,–,–,–,inhibition (Saccharomyces cerevisiae): < 50%
Cc1cc2c(c(=O)[nH]1)C(=O)O/C2=C\c1ccc(CO)n1-c1ccc(Cl)cc1,< 50%,< 50%,21.9 µM,–,–,–
Cc1cc2c(c(=O)[nH]1)C(=O)O/C2=C\c1ccc(CO)n1-c1ccc(O)cc1,–,< 50%,33.3 µM,21.7 µM,–,–
Cc1ccc(S(=O)(=O)Nc2cccc(C(=O)/C=C/c3ccc(O)c(O)c3)c2)cc1,–,–,82.7 µM,91 µM,105 µM,–
O=C(N/N=C/c1ccc(Cl)cc1)c1ccc(-c2nc3ccccc3s2)cc1,< 50%,–,20.5 µM,–,15 µM,–
Cc1cc2c(c(=O)[nH]1)C(=O)O/C2=C\c1ccc(CO)n1CCc1c[nH]c2ccccc12,–,< 50%,4.4 µM,12.9 µM,–,–
OCc1ccc2n1C[C@@H](c1ccc(O)cc1)OC2,–,–,5.01 µM,21 µM,14 µM,–

SMILES,inhibition [1],inhibition [2],IC50 [3],IC50 [5],IC50 (Alpha-mannosidase),also measured
OC[C@@H]1N[C@@H](c2ccc(O)cc2)[C@H](O)[C@H]1O,–,–,25.2 µM,41 µM,28 µM,IC50 (Maltase-glucoamylase): 9.3 µM
CC(C)c1ccc(/C=C2\C(=O)Nc3cc(Cl)ccc32)cc1,–,–,15 µM,65 µM,28 µM,–
COc1ccc([C@@H]2N[C@@H](CO)[C@H](O)[C@H]2O)cc1O [L-RADICAMINE A],–,–,25.2 µM,41 µM,28 µM,IC50 (Maltase-glucoamylase): 6.7 µM
Cc1cc2c(c(=O)[nH]1)C(=O)O/C2=C\c1ccc(CO)n1-c1ccccc1,–,–,27.4 µM,38.4 µM,61.4 µM,–
Cc1cc2c(c(=O)[nH]1)C(=O)O/C2=C\c1ccc(CO)n1-c1ccc(F)cc1,< 50%,< 50%,20.7 µM,–,–,–
Cc1ccc(S(=O)(=O)Nc2cccc(C(=O)/C=C/c3ccc(O)cc3)c2)cc1,–,–,82.7 µM,91 µM,105 µM,–
Cc1cc(O)c2c(c1)C(=O)c1cc(O)cc(O)c1C2=O [EMODIN],–,< 50%,26.4 µM,32 µM,–,IC50 [4]: 4.12 µM
OC[C@H]1NC[C@@H](O)[C@@H]1O,–,< 50%,58 µM,–,–,IC50 [9]: 5.8 µM; IC50 [10]: 0.15 µM
C[C@H]1O[C@H](O[C@H]2[C@H](O)[C@@H](O)[C@@H](O[C@H]3[C@H](O)[C@@H](O)C(O)O[C@@H]3CO)O[C@@H]2CO)[C@H](O)[C@@H](O)[C@@H]1N[C@H]1C=C(CO)[C@@H](O)[C@H](O)[C@H]1O (stereo partly specified) [ACARBOSE],–,–,2.1 µM,–,–,Activity (Rattus norvegicus [11]): Active; Activity [12]: Non-Toxic; inhibition (Rattus norvegicus [13]): inactive
COc1cc(O)c2c(c1)C(=O)c1cc(C)cc(O)c1C2=O [PHYSCION],–,< 50%,26.4 µM,32 µM,–,IC50 [4]: 5.32 µM
Cc1cc2c(c(=O)[nH]1)C(=O)O/C2=C\c1ccc(CO)n1Cc1ccccc1,–,–,20.8 µM,51.1 µM,92.3 µM,–
O=C1Nc2cc(Cl)ccc2/C1=C/c1ccc(O)c(O)c1,–,–,15 µM,65 µM,28 µM,–
C=CC(C)(C)c1c2c(c(O)c3c(=O)c4ccc(O)c(O)c4oc13)C=CC(C)(C)O2 [MACLURAXANTHONE],< 50%,< 50%,62.3 µM,–,–,–
CC(C)=CCc1cc(C(=O)/C=C/c2ccc(O)c(O)c2)c(O)cc1O [BROUSSOCHALCONE A],< 50%,< 50%,101 µM,–,–,–
O=C1Nc2cc(Cl)ccc2/C1=C/c1ccccc1[N+](=O)[O-],–,–,15 µM,65 µM,28 µM,–
C#CCn1c(/C=C2\OC(=O)c3c2cc(C)[nH]c3=O)ccc1CO,< 50%,< 50%,–,–,–,inhibition (Saccharomyces cerevisiae): < 50%
CC(C)=CCc1cc(-c2oc3cc(O)c(CC=C(C)C)c(O)c3c(=O)c2O)cc(O)c1O [BROUSSONOL E],–,< 50%,85.9 µM,89 µM,–,–
